Test results: ChEMBL document CHEMBL2150944, “Antimalarial activity of pyrroloiminoquinones from the Australian marine sponge Zyzzya sp” (J Med Chem, 2012)
Activity calls are given as the source filed them. The rule behind the calls is not given here.

Assays:
[1] = tested on: XRS6; experiment: Cytotoxicity against Chinese hamster Xrs-6 cells; format: cell-based; conditions: Cricetulus griseus
[2] = tested on: HCT-116; experiment: Cytotoxicity against human HCT116 cells; format: functional, cell-based
[3] = biological target: DNA topoisomerase 2-alpha (Homo sapiens) (UniProt P11388); experiment: Inhibition of topoisomerase 2 by decatenation assay
[4] = Plasma concentration in Swiss mouse at 8 mg/kg, sc administered as suspension measured 1 hr post dose; format: ADME, organism-based; set-up: dose 8 mg/kg, route subcutaneous
Summary of the method: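 Nonfasted male Swiss outbred mice (26−34 g) received a nominal 8 mg/kg subcutaneously into the dorsal skinfold. The compound was given as a suspension in saline vehicle containing 5−7% DMSO. Blood was taken by cardiac puncture under isoflurane at 0.25, 1 or 4 h, with n = 2 mice per time point, into stabilizer-containing heparinized tubes. Plasma was acetonitrile-precipitated and quantified by UPLC−MS.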

[5] = Intrinsic clearance in mouse liver microsomes assessed as per mg of protein at 1 uM after 60 mins; format: ADME, Microsome; conditions: read-out: CLH
Summary of the method: (§1)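 1 μM compound incubated at 37 °C with human or mouse liver microsomes (0.4 mg/mL protein) in 0.1 M phosphate pH 7.4. Reaction started with an NADPH-regenerating system plus MgCl2 and quenched with ice-cold acetonitrile at time points up to 60 min. Parent loss is followed by LC−MS and fitted to exponential decay, giving half-life and in vitro CLint.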

[6] = tested on: HEK293; experiment: Cytotoxicity against human HEK293 cells assessed as growth inhibition after 72 hrs by Alamar blue assay; format: cell-based; conditions: HEK293, 72 h
Summary of the method: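 HEK293 adherent cells (3000/well) were incubated with compound for 72 h at 37 °C and 5% CO2. Medium was removed, then 10% Alamar Blue was added for 5−6 h. Fluorescence was read at ex 535/em 590 nm. Inhibition was normalised to DMSO and 10 μM puromycin controls. IC50 came from nonlinear variable-slope regression of % inhibition against log dose.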

[7] = tested on: Plasmodium falciparum; experiment: Antimalarial activity against chloroquine-sensitive Plasmodium falciparum 3D7 ring stage assessed as growth inhibition upto 360 nM after 10 hrs by [3H]-hypoxanthine incorporation assay; format: functional, organism-based
Summary of the method: (§2)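 Synchronous 3D7 rings (~10−16 h post-invasion) or trophozoites (~24−30 h post-invasion) were used at 0.5% parasitemia and 5% hematocrit. Cultures were exposed to compound or 0.04% DMSO vehicle for 4, 6 or 10 h, then washed. Triplicate wells received 0.5 μCi 3H-hypoxanthine, and incorporation was counted after ~48−72 h. Results are % growth versus matched vehicle controls, from ≥2 independent experiments.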

[8] = Toxicity in Swiss albino mouse for 4 days; format: organism-based; conditions: in vivo
Summary of the method: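 Healthy mice dosed subcutaneously daily for 4 consecutive days, compound in Tween 80/ethanol (7/3 v/v) diluted 10-fold in distilled water (~0.2 mL). Mice are assessed before and after dosing for weight loss >10%, ruffled coat, shaking, severe pallor, reduced activity and behaviour changes.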

[9] = Intrinsic clearance in human liver microsomes assessed as per mg of protein at 1 uM after 60 mins; format: ADME, Microsome; conditions: read-out: CLH; summary of the method: as §1
[10] = Half life in human liver microsomes at 1 uM after 60 mins; format: ADME, Microsome; summary of the method: as §1
[11] = tested on: Plasmodium falciparum; experiment: Antimalarial activity against chloroquine-sensitive Plasmodium falciparum 3D7 assessed as growth inhibition after 72 hrs by DAPI staining; format: functional, organism-based; conditions: 3D7, 72 h
Summary of the method: (§3)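 P. falciparum 3D7 or Dd2 at 2% or 3% parasitemia, 0.3% hematocrit, exposed 72 h at 37 °C, 5% CO2. Staining with DAPI plus saponin and Triton X-100, 5 h at room temperature in the dark, then confocal imaging and automated counting of parasite spots. Percent inhibition is calculated against DMSO and 2 μM artemisinin controls.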

[12] = tested on: Plasmodium falciparum; experiment: Antimalarial activity against chloroquine-sensitive Plasmodium falciparum 3D7 trophozoite stage assessed as growth inhibition at 180 nM after 10 hrs by [3H]-hypoxanthine incorporation assay; format: functional, organism-based; summary of the method: as §2
[13] = tested on: Plasmodium berghei; experiment: Antimalarial activity against chloroquine-sensitive Plasmodium berghei ANKA infected in Swiss albino mouse assessed as suppression of parasitemia at 8 mg/kg/day, ip measured on day 4 post infection by Giemsa staining relative to control; format: functional; conditions: route intraperitoneal
[14] = tested on: Plasmodium berghei; experiment: Antimalarial activity against chloroquine-sensitive Plasmodium berghei ANKA infected in Swiss albino mouse assessed as suppression of parasitemia at 8 mg/kg/day, ip measured on day 1 post infection by Giemsa staining relative to control; format: functional; conditions: route intraperitoneal
[15] = tested on: Plasmodium berghei; experiment: Antimalarial activity against chloroquine-sensitive Plasmodium berghei ANKA infected in Swiss albino mouse assessed as suppression of parasitemia at 8 mg/kg/day, ip measured on day 2 post infection by Giemsa staining relative to control; format: functional; conditions: route intraperitoneal
[16] = Half life in mouse liver microsomes at 1 uM after 60 mins; format: ADME, Microsome; summary of the method: as §1
[17] = tested on: Plasmodium berghei; experiment: Antimalarial activity against chloroquine-sensitive Plasmodium berghei ANKA infected in Swiss albino mouse assessed as suppression of parasitemia at 8 mg/kg/day, ip measured on day 3 post infection by Giemsa staining relative to control; format: functional; conditions: route intraperitoneal
[18] = Selectivity index, ratio of IC50 for human HEK293 cells to IC50 for chloroquine-sensitive Plasmodium falciparum 3D7; format: toxicity, cell-based; conditions: read-out: Ratio IC50
[19] = Selectivity index, ratio of IC50 for human HEK293 cells to IC50 for chloroquine-resistant Plasmodium falciparum Dd2; format: toxicity, cell-based; conditions: read-out: Ratio IC50
[20] = tested on: Plasmodium falciparum; experiment: Antimalarial activity against chloroquine-sensitive Plasmodium falciparum 3D7 trophozoite stage assessed as growth inhibition at 360 nM after 10 hrs by [3H]-hypoxanthine incorporation assay; format: functional, organism-based; summary of the method: as §2
[21] = tested on: Plasmodium falciparum; experiment: Antimalarial activity against chloroquine-resistant Plasmodium falciparum Dd2 assessed as growth inhibition after 72 hrs by DAPI staining; format: functional, organism-based; conditions: Dd2, 72 h; summary of the method: as §3

Chain of DNA topoisomerase 2-alpha (Homo sapiens) (P11388 whole entry): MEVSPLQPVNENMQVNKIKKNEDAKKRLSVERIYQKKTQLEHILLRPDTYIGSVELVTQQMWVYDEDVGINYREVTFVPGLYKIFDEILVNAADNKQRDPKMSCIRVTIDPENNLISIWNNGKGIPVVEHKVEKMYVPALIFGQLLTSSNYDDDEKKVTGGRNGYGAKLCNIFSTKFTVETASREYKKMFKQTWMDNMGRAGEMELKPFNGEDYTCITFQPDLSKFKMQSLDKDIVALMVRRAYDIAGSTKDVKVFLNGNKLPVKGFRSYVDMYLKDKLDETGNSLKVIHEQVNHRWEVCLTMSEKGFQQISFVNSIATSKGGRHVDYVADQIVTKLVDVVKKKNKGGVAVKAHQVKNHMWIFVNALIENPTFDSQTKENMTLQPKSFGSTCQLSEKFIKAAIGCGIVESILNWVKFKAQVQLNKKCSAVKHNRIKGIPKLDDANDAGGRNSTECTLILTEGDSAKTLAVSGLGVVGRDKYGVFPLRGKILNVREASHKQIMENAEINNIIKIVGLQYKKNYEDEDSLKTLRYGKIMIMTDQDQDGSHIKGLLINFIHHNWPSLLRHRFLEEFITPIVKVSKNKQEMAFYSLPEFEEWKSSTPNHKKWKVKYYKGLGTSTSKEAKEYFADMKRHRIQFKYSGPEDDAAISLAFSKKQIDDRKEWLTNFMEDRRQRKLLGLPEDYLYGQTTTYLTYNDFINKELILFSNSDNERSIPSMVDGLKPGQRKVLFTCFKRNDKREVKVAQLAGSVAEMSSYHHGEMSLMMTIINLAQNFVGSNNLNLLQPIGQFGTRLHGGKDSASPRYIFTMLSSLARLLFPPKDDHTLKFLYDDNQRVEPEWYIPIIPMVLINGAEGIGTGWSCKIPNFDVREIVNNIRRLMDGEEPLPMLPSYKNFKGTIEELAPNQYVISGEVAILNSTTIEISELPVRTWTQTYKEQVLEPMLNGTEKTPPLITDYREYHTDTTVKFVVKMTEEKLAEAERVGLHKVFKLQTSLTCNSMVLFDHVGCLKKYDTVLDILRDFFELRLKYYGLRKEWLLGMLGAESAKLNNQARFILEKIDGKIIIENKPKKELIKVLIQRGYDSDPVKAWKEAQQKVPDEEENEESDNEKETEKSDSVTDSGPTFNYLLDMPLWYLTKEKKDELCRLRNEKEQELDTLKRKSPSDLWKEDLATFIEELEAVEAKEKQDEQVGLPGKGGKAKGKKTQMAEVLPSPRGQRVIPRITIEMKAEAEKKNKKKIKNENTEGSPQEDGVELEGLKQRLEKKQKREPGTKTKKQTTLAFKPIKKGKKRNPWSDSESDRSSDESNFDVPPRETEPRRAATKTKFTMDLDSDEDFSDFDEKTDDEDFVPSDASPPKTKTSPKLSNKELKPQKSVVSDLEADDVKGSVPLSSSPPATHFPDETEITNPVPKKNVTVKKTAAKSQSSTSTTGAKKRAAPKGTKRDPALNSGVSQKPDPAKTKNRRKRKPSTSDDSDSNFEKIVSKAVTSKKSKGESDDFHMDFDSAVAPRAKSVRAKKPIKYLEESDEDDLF

Question: What does the source list for `O=C1C(NCCc2ccc(O)cc2)=CC2=NCCc3c[nH]c1c32` [MAKALUVAMINE D]?
Answer: IC50 [1]: 80 nM; IC50 [2]: > 170 nM

Question: With `Cn1cc2c3c1C(=O)C(N/C=C/c1ccc(O)cc1)=CC3=NCC2` [MAKALUVAMINE E] as the compound, how does the IC50 [1] read?
Answer: 80 nM

Question: What about the IC50 [2] of the same compound?
Answer: > 170 nM

Question: With `O=C1C(NC2Cc3cc(Br)c(O)cc3S2)=CC2=NCCc3c[nH]c1c32` (stereo not given) [MAKALUVAMINE F] as the compound, how does the IC90 [3] read?
Answer: 25000 nM

Question: And the IC50 [1]?
Answer: 80 nM

Question: What about the IC50 [2] of the same compound?
Answer: > 170 nM

Question: With `Cn1cc2c3c1C(=O)C(N/C=C/c1ccc(O)cc1)=CC3=[N+](C)CC2.O=C([O-])C(F)(F)F` [MAKALUVAMINE G] as the compound, how does the concentration at 1 h [4] read?
Answer: < 40 nM

Question: And the microsomal CLint at 1 µM [5]?
Answer: 235 µL/min/mg

Question: What about the IC50 [6] of the same compound?
Answer: 2000 nM

Question: And the “growth inhibition (GI)” value [7]?
Answer: inactive

Question: And the MTD at 96 h [8]?
Answer: 8 mg/kg/day

Question: What about the microsomal CLint at 1 µM [9] of the same compound?
Answer: 197 µL/min/mg

Question: What about the half-life at 1 µM [10] of the same compound?
Answer: 8.8 min

Question: What about the IC50 [11] of the same compound?
Answer: 36 nM

Question: And the “growth inhibition (GI)” value [12]?
Answer: Active

Question: What about the Activity [13] of the same compound?
Answer: 48%

Question: What about the Activity [14] of the same compound?
Answer: 10%

Question: And the Activity [15]?
Answer: 35%

Question: What about the half-life at 1 µM [16] of the same compound?
Answer: 7.4 min

Question: What about the Activity [17] of the same compound?
Answer: 47%

Question: And the selectivity ratio [18]?
Answer: 55

Question: What about the selectivity ratio [19] of the same compound?
Answer: 51

Question: What about the “growth inhibition (GI)” value [20] of the same compound?
Answer: Active

Question: And the IC50 [21]?
Answer: 39 nM
